Tested on: MS2 coat protein
Test: apparent Kd, MS2 coat protein; higher = weaker binding; RNA-MaP array; FMN 200 µM where present
In short: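 The apparent Kd is reported as the median of filtered per-cluster binding-curve fits. To get these curves, designs transcribed by stalled E. coli RNA polymerase on Illumina sequencing-chip clusters were titrated with SNAP-549-labelled MS2 coat protein from 0.7 or 1.5 nM, doubling to 3 µM. Titrations were run without and then with constant ligand in 100 mM Tris-HCl pH 7.5, 80 mM KCl, 4 mM MgCl2, BSA, DTT, yeast tRNA and Tween-20, and green signal was normalised to red-channel RNA signal and control-cluster median Fmax.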

[1] = designed as: OFF switch for flavin mononucleotide, no ligand
[2] = ligand present: flavin mononucleotide, designed as: OFF switch for flavin mononucleotide
[3] = designed as: ON switch for flavin mononucleotide, no ligand
[4] = ligand present: flavin mononucleotide, designed as: ON switch for flavin mononucleotide

Row | Sequence | apparent Kd [1] | apparent Kd [2] | apparent Kd [3] | apparent Kd [4]
1 | GGAUGACAAAGUCAUCCAAAUCGAACAUGAGGAUCACCCAUGUAGGAUAUGCUACACAAAGUGUAGCAGAAGGACAUGUGCUUU | 42.2 nM | 258 nM |  | 
2 | CGAUAUAUGAAGGGCUAAUGCCCACAUGAGGAUCACCCAUGUAGAAGGCGAUCCGCAACGCGGAUCGAGGAUAUAUAGUAUACA | 9.02 nM | 9.66 nM |  | 
3 | UCACGGGUUUGAGGAUAUAUUAUUAUUAUUUAAAUAGAAGGCAAAGAAAUUGUUAUUUCACUAUACAUGAGGAUCACCCAUGUU | 25.4 nM | 23.4 nM |  | 
4 | CGCUACGUUUCGUAGCAGCUAGGUGAGGAUAUUCAAUUUUUCACAUGAGGAUCACCCAUGUAUGUGAAGAAGGCGCCUAGAAAA |  |  | 11 nM | 4.78 nM
5 | GUGUACAGAGGAUAUACAUAAGCUAGGAAACUAGCAUCCUCACAUGAGGAUCACCCAUGUAGAAGGCUGUACAC | 305 nM | 19.6 nM |  | 
6 | UCUGGUCGAGGAUAUGCAAUCGUGCUUCGGCACGUAAGAUCACAUGAGGAUCACCCAUGUAGAAGGCGACCAGA | 22.3 nM | 78.3 nM |  | 
7 | AUCAUGUAAGGAUAUCUUACAUGUGACUUCGGUCACAGUUAAGAGAAGGUACAUGAGGAUCACCCAUGUAUAAC | 28 nM | 45.3 nM |  | 
8 | ACUAUACGAGGAUAUACUGUCGGGCCUCGGGCAUACAUACGACAUGAGGAUCACCCAUGUAGAAGGCGUUUACU | 34.3 nM | 61.6 nM |  | 
9 | AGUCGGAGCAGAGGAUAUAUACAUGAGGAUCACCCAUGUAAAUGAGUAAGCUGGAAACAGCAAGUAUAGAAGGCUGCUCCGACA | 18.2 nM | 35.1 nM |  | 
10 | ACGACUAGAGGAUAUACAUGAGGAUCACCCAUGUAACUGUCAGGUGACUGACGGAGAUGUAGAAGGCUAGUCGA | 15.7 nM | 42.8 nM |  | 
11 | UUUUCUUUUGUGAGGAUAUACUUGUUUUUUUUUUUGUAGAAGGCACAUGAGGAUCACCCAUGUUUUCUUUCCUG | 17 nM | 19.8 nM |  | 
12 | UAAUUAAAUGUGAGGAUAUGCUGGUCCUUGGAUCAGCAGAAGGCACAUGAGGAUCACCCAUGUAAUUUAUUUAU | 75.2 nM | 285 nM |  | 
13 | AAGUUAUUAGGAUAUACUUGUGCGAUUUAUACGUUGAUAUUACAUGAGGAUCACCCAUGUAGAAGGAAUAAAAA | 20.8 nM | 17.4 nM |  | 
14 | GAGCUAUGAGGAUAUGCAUAUAUACGGAUUCGUGUAGUACUACAUGAGGAUCACCCAUGUAGAAGGCGUGGCUG | 13.4 nM | 16.7 nM |  | 
15 | CUUUUGUGAGGAUAUCAGGUGUGCUAGCGUACUGGUACAUCUGAGAAGGCACAUGAGGAUCACCCAUGUUUCUU | 32.9 nM | 75.5 nM |  | 
16 | AAUUAUUUUUGAGGAUAUCGUGGUGAAACACCACGAGAAGGCGAGAUAAACAUGAGGAUCACCCAUGUGAGCCUGAUGCUUAUG | 21.2 nM | 44.4 nM |  | 
17 | AUAGGACGAAACAUGAGGAUCACCCAUGUGUUAUAAUUAAUAUAGGAUAUGUUUAUACUUUUUGGGCAGAAGGAUGAUAAUGCU |  |  | 16.6 nM | 14.7 nM
18 | CGUGUGUGAGGAUAUGACAAUGGUAUCUUCGGAUACCAUUGUCAGAAGGUACAUGAGGAUCACCCAUGUAGAUC | 37.7 nM | 70.3 nM |  | 
19 | AAUUUACAUGAGGAUCACCCAUGUGAGGAUAUAUAUACAUGCUUGUUAUUGCGUGUGUGUAGAAGGCGCGUGAU | 64.7 nM | 115 nM |  | 
20 | AAUUGGAUCCAGAAGGCAUGGACGACCCGUCACAUUAACAUGAGGAUCACCCAUGUCAAAAGACAUGAGGAUAUGGAUCCUAAA |  |  | 752 nM | 31.8 nM
21 | UUUUACCUAGGAUAUACAUUUUUUUUAUUAUUUUCAUUAUAACAUGAGGAUCACCCAUGUAGAAGGAGGAUUUU | 28.4 nM | 33.6 nM |  | 
22 | CUGGUGUUAGGAUAUUCGAGGCUGCCUCGGAGACGAGGGUAGGAGAAGGGACAUGAGGAUCACCCAUGUGCUCC | 34.4 nM | 37.6 nM |  | 
23 | UGCUGGUGACAGCAUCCAUCAAAACAUGAGGAUCACCCAUGUAGAAGGCUGUACGGUUACCGUACAGAGGAUAUACAAUGAUGU | 13.2 nM | 23.6 nM |  | 

Source: the EternaBench riboswitch data
